# Measured values as given in ChEMBL document CHEMBL4513216, “Probing the Open Global Health Chemical Diversity Library for Multistage-Active Starting Points for Next-Generation Antimalarials” (ACS Infect Dis, 2020).
# Test: Toxicity liver stage against HepG2, at 10uM
# Assay type: cell-based
# Set-up: test concentration 10 uM, cell line HepG2-A16-CD81EGFP
# Settings: human, HepG2-A16-CD81EGFP cells; read-out: INHIBITION
# How it was run: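 Uninfected HepG2-A16-CD81EGFP cells, 3 × 10^3 per well, 1536-well, plated on prespotted compound at 10 μM final, parasite-free screening media added to match infected plates; puromycin 10 μM positive, DMSO 0.5% negative; run in parallel with 48 h PbLuc assay at 37 °C, 5% CO2; viability by CellTiter-Glo luminescence, normalized to controls.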
row,SMILES,cytotoxicity at 10 µM
1,CS(=O)(=O)C1=C(O)C(=O)N(c2ccccc2)C1c1ccccc1 (configuration not stated),-1.06%
2,COc1cccc(NC(=O)C2CC(=O)n3cnnc3S2)c1 (configuration not stated),2.27%
3,COc1cccc2c1ccn2CCNC(C)=O,1.89%
4,COc1ccc2c(c1)c(C(=O)Nc1n[nH]c(C(C)C)n1)cn2C(C)C,-26.8%
5,Cn1c(C(F)(F)F)nn(CCNC(=O)Nc2ccccc2Cl)c1=O,13.4%
6,Cc1ncn(CCNC(=O)Nc2ccc(F)c(Cl)c2)c(=O)c1C,-2.93%
7,Cc1nsc(C(=O)NCCc2ccc(Cl)cc2)n1,2.09%
8,O=C(Cc1ccsc1)N1CCC2(CCCN(CC3CCOCC3)C2)C1 (configuration not stated),-135%
9,CCOCC1CN(C(=O)c2ccoc2)Cc2nn(C)cc21 (configuration not stated),0.254%
10,COCC(=O)N1CCC2(CCN(c3cnn(C)c3)C2=O)C1 (configuration not stated),0.486%
11,CCN1CC2(CC1=O)CN(C(=O)c1ccoc1)CCN(C(=O)N(C)C)C2 (configuration not stated),4.26%
12,O=C(c1ccccc1)N1CC(C(=O)N2CCOCC2)C2(CCOCC2)C1 (configuration not stated),3.07%
13,Cn1ncc2c1C(COCC1CC1)CN(C(=O)Cc1ccsc1)C2 (configuration not stated),10.1%
14,CC(C)CCNC(=O)C1CCN(c2ccc3nnc(C(C)C)n3n2)CC1,1.68%
15,COc1cccc2c3c(c(=O)[nH]c12)CCO3,5.57%
16,CN(C)C(=O)c1nc2c(s1)CCN(C(=O)c1ccc(Cl)cc1)CC2,-14.2%
17,CC(C)(C)NC(=O)c1ccn(COc2c(Cl)cccc2Cl)n1,3.02%
18,Fc1ccccc1NCc1nc2n(n1)CCCCC2,2.02%
19,COc1cc(C(F)(F)F)sc1C(=O)O,-3.29%
20,CCn1nc(CNC(C)(C)CO)c(-c2ccccc2)n1,8.96%
21,Cc1nc(N2CCOCC2)ncc1-c1cc(O)nc(N2CCCCC2)n1,6.2%
22,Cc1cnc2[nH]c(C(F)(F)F)c(CN3CCSCC3)c2c1,13.3%
23,Cc1cc(C)nc(C2CCCN2C(=O)c2cnccn2)n1 (configuration not stated),3.74%

row,SMILES,cytotoxicity at 10 µM
1,CNc1nccnc1C1CN(Cc2ccc3[nH]ccc3c2)CCO1 (configuration not stated),-2.52%
2,CCc1nccn1-c1cccc(C2CCN(C(=O)COC)CC2)n1,-14.9%
3,CS(=O)(=O)N1CCCC1Cn1cccn1 (configuration not stated),-10.2%
4,O=C(O)c1ccccc1CN1CCOC(CCc2ccncn2)C1 (configuration not stated),-20.6%
5,COCCCNC(=O)c1ccccc1-n1cc(CN(C)C)cn1,-22.4%
6,Cc1noc(CNC(=O)c2ccccc2-n2cc(CN)cn2)n1,-19.6%
7,Cc1nn(C)cc1CN1CCC(C2Nc3ccccc3S(=O)(=O)N2)CC1 (configuration not stated),-2.19%
8,CN(C)CCOc1ccccc1N1CCN(C(=O)C(C)(C)C#N)CC1,11.4%
9,Cn1ccnc1C(O)(CCNCc1ccco1)C(F)(F)F (configuration not stated),1.66%
10,CSCC(C)C(=O)NCc1c(C)nc2cc(=O)[nH]n2c1C (configuration not stated),-16.3%
11,CNS(=O)(=O)CC1CCCN1c1ccc(Br)cn1 (configuration not stated),3.1%
12,CCN(C)Cc1cccc(CNC(=O)CSCc2ccccn2)c1,1.61%
13,CCN(CC)C(CNC(=O)c1cccnc1-n1cncn1)c1ccsc1 (configuration not stated),-146%
14,NS(=O)(=O)CCNC(=O)c1ccc(OCc2ccccc2)nc1,6.85%
15,Cc1noc(C)c1CN(C)CC1CC(C2CCCCC2)=NO1 (configuration not stated),3.72%
16,CCNC(=O)C1CCCN(c2ccc3ccc(F)cc3n2)C1 (configuration not stated),-1.69%
17,O=C(Cc1ccon1)N1CCN(c2ccncc2Cl)CC1,-2.47%
18,CC(Cc1cccc(F)c1)C(=O)NS(=O)(=O)c1ccc(F)cc1 (configuration not stated),5.58%
19,CN1N=C(C(=O)N2CCCN(c3ncccc3C#N)CC2)CCC1=O,-1.8%
20,CN(Cc1cnn(C)c1)S(=O)(=O)N1CCCCC1,-3.38%
21,Cc1cc(C)n(CC2CCCCN2CC(=O)Nc2c(C)n[nH]c2C)n1 (configuration not stated),-1.92%
22,CC(CO)CSc1ncnc2[nH]ncc12 (configuration not stated),-12.3%
23,NC(=O)CSc1ccccc1NC(=O)C1CCCCC1,-127%

row,SMILES,cytotoxicity at 10 µM
1,N#CCCCOc1cccnc1NC(=O)CC1CCCCC1,21.9%
2,CNC(=O)N1CCCCC1c1nnc2n1CCCC2 (configuration not stated),-6.1%
3,CN(C(=O)COCc1ccccc1)C1CCN(CC2CCOC2)CC1 (configuration not stated),-3.7%
4,CN1CCCC(N2CCN(c3nc4ccccn4c3C#N)CC2)C1 (configuration not stated),1.52%
5,COc1ccc(OC)c(-n2nnnc2SCC2CCCCO2)c1 (configuration not stated),11.7%
6,O=C(NC1CCCN(c2ccccc2Cl)C1)c1c[nH]nn1 (configuration not stated),-1.58%
7,CS(=O)(=O)NC1CCCN(C(=O)Nc2ccccc2Cn2cccn2)C1 (configuration not stated),3.81%
8,CCNc1nc(C)c(C(=O)N(C)Cc2nc(CC)no2)s1,-6.02%
9,CCn1cc(S(=O)(=O)N2CCCC2c2ccc(C)o2)cn1 (configuration not stated),20.9%
10,Cc1ccc(C2CSCCN2C(=O)c2cccs2)o1 (configuration not stated),3.82%
11,Cc1cc(F)ccc1S(=O)(=O)N1CCN(C)c2ccncc21,8.29%
12,N#Cc1ccc(-c2nnc(CSCCN3CCOCC3)o2)cc1,-5.08%
13,Cc1nn(C)c(C)c1C1CCCN1C(=O)Cc1cn2ccsc2n1 (configuration not stated),-45.2%
14,CN(C)CCN(Cc1ccco1)C(=O)Cc1cn2ccsc2n1,5.92%
15,c1coc(CN2C[C@H](OCC3CCOCC3)[C@H]3COC[C@H]32)c1,0.127%
16,CS(=O)(=O)N[C@@H]1CCO[C@]2(CCN(C(=O)C3=CCCC3)C2)C1,0.693%
17,CSCc1noc(C2CCC(=O)N(CCc3ccccc3)C2)n1 (configuration not stated),-6.72%
18,Cc1ccc(NC2(C(=O)NC(C)c3ncn[nH]3)CCCC2)cc1 (configuration not stated),0.317%
19,COc1ccc(F)c(-c2ncccc2NC(=O)C(C)C)c1,5.69%
20,CNC(=O)[C@@H]1C[C@@H](NC(=O)c2ccc(OC)o2)CN1Cc1sccc1C,2.29%
21,CC(C)c1nc(N2CCC(N3CCSCC3)CC2)c2cnn(C)c2n1,-136%
22,O=C(NCCCn1ccnn1)C1CCCN(C2CCCC2)C1 (configuration not stated),-6.03%
23,COc1ccc(F)c(F)c1CN1CC(=O)N(c2ccccc2C)CC1C (configuration not stated),-0.121%

row,SMILES,cytotoxicity at 10 µM
1,NCCc1n[nH]c(=O)n1-c1cccc(Cl)c1Cl,-2.38%
2,Cc1ncc(C(=O)N2CCC(N3CCc4ccccc4C3)CC2)c(O)n1,-0.745%
3,Cc1c(-c2nc3cc(S(=O)(=O)N4CCCC4)ccc3n2C)cnn1C,2.2%
4,CCOc1ccccc1C(C(=O)O)N(C)Cc1nc(C)c[nH]1 (configuration not stated),-5.18%
5,Cc1nccn1CCCC(=O)N1CCN(c2cccnc2)CC1,-4.98%
6,COCCNS(=O)(=O)c1cccc2c1CN(C(=O)c1ccccc1)CC2,5.54%
7,COCCC1(CO)CCCN(Cc2ccc(F)c(C)c2)C1 (configuration not stated),-1.31%
8,Cc1cccc(CN2C[C@H]3OC(=O)N(CCCN4CCOCC4)[C@H]3C2)n1,-6.85%
9,CN1CCCC(c2n[nH]c3ncccc23)C1 (configuration not stated),-3.35%
10,CCc1nnc2n1CCN(C(=O)c1cc3c(F)cccc3[nH]1)C2,6.41%
11,CCn1cnnc1C1CCN(C(=O)c2ccccc2F)CC1,-5.13%
12,Cc1nccn1-c1cc(CNC(=O)C2CCCO2)ccn1 (configuration not stated),-7.81%
13,CCCc1n[nH]c(C2CN(C(=O)c3n[nH]c4ccccc34)CCO2)n1 (configuration not stated),-1.39%
14,COc1c(CNCCC(=O)NC2CCCC2)c(C(C)C)nn1C,-4.41%
15,CCOc1ccc(CN(CC)C(=O)c2ccc(C)[nH]c2=O)cc1OC,-6.83%
16,Cc1cc(C)n(CC2CCCN2C(=O)c2c[nH]c(=O)c(Cl)c2)n1 (configuration not stated),1.53%
17,Cc1cc(NC(=O)CNC2CCCN(c3cccnn3)C2)on1 (configuration not stated),5.98%
18,Cc1ccc(N2CCCC(NCC(=O)Nc3cc(C)nn3C)C2)nn1 (configuration not stated),-1.18%
19,O=C(c1cnc(-c2ncccn2)s1)N1CCCC(n2cccn2)C1 (configuration not stated),-2.85%
20,COc1ccc(NC(=O)CCc2c(C)nc3cc(O)nn3c2C)cn1,-9.21%
21,CC(C)c1noc(C(C)N2CCN(CCN3CCCC3=O)CC2)n1 (configuration not stated),-10.6%
22,Cc1ccc(NC2CCN(C(=O)c3c(C)noc3C)CC2)nn1,-4.35%
23,Cc1ccc(C(=O)N2CCCS2(=O)=O)cc1Cl,2.29%

row,SMILES,cytotoxicity at 10 µM
1,O=C(CCNc1ncccn1)N1CCCC(n2ccnc2)C1 (configuration not stated),0.289%
2,Cc1cc(C)n(C2CN(CC(=O)NC3CCOCC3)C2)n1,-3.92%
3,CCOCCC(=O)N1CCCN(Cc2csc(CC)n2)CC1,3.9%
4,Cc1cnn(CCNCc2nnc(C3CC3)o2)c1,-7.89%
5,CC(C)COC(=O)N1CCC2(CCNC2)C1 (configuration not stated),-10.1%
6,c1ccc(CN2CCc3ncnc(C4CC4)c3CC2)nc1,-138%
7,c1cc(CNCC2OCCc3cn(CC4CC4)nc32)cs1 (configuration not stated),2.61%
8,O=C(NC1COC2(CCN(Cc3cccs3)CC2)C1)c1ccccn1 (configuration not stated),-2.19%
9,CCOc1cc(CN(C)CC(=O)O)ccc1OC(F)F,7.99%
10,CNC(=O)c1cc2c(nc1NCC(C)C)CCN(CCOC)CC2,-147%
11,COc1nn(C)c2c1CCCN(C(=O)c1ccc3c(c1)OCO3)C2,13.1%
12,CCN1CC2(CC1=O)CN(Cc1cnn(C)c1)CCN(C(=O)N(C)C)C2 (configuration not stated),-1.9%
13,CCc1ccc(CN2C[C@@H](C)C3(CCN(CC(=O)N(C)C)C3=O)C2)o1 (some centres not stated),1.11%
14,COc1ccc(CN2CCc3[nH]nc(C(=O)N(C)C)c3C2)cc1,5.18%
15,CCN1CC2(CC1=O)CN(Cc1ccsc1)CCN(C(=O)C(C)C)C2 (configuration not stated),5.08%
16,Cc1c(C2CCCN(C(=O)c3ccncc3)C2)n2c(nc1=O)CCC2 (configuration not stated),-21.8%
17,Cc1cccc(CN2C[C@@H]3COC[C@]3(CNC(=O)N3CCCC3)C2)n1,1.05%
18,O=C(c1ccc[nH]1)N1C[C@@H]2CC[C@H]1CN(C1Cc3ccccc3C1)C2,-1.85%
19,CCCS(=O)(=O)N1C[C@@H]2C[C@H](C(=O)N3CCN(C)CC3)[C@H](C1)O2,1.47%
20,Cn1cnc(S(=O)(=O)N2C[C@H]3CC[C@@H](C2)N(Cc2ccccn2)C3)c1,7.27%
